The text below walks through data of ChEMBL document CHEMBL1152353, “Pyrimido[5,4-e][1,2,4]triazine-5,7(1H,6H)-dione derivatives as novel small molecule chaperone amplifiers” (Bioorg Med Chem Lett, 2009).

Active and inactive are the calls of the source. No cut-off for these calls is given here.

Series [1] has as its system SK-N-SH. Put plainly: Cytoprotection against rotenone stress-induced toxicity in human SK-N-SH cells after 48 hrs by MTS assay. The format is functional, cell-based. To be noted: Homo sapiens, SK-N-SH, 48 h; read-out: EC50. Put shortly:
(§1)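 SK-N-SH neuroblastoma cells (within passage 6) seeded in DMEM with 0.1% FBS for 18 h, then fresh medium with 200 nM rotenone (final) plus compound, 0.019 to 10 µM. Incubated 48 h, then MTS viability read. Cytoprotection expressed as viability increase over the rotenone DMSO control; EC50 = concentration giving half-maximal protection. Data averaged over multiple tests.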
A general note: Tetrazolium dyes change colour on reduction, which living cells bring about.

Series [2] is described as follows: (§2) Cytotoxicity against human HeLa cells after 72 hrs by MTS assay. The format is cell-based. The conditions noted are these: HeLa cells. Put shortly: (§3)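 HeLa (8000 cells/well) or SK-N-SH (14,000 cells/well) cells seeded in DMEM with 10% FBS for 18 h. Compound added at 1:200 dilution, final 0.3 to 80 µM, 0.5% v/v DMSO. Exposure 72 h, then MTS/PMS for 4 h, SDS to 1.4% w/v, absorbance at 492 nm. CC50 = concentration giving half-maximal cytotoxicity.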

Series [3] concerns the target T1, Heat shock factor protein 1 (Homo sapiens) (UniProt Q00613).
T1 sequence (whole entry): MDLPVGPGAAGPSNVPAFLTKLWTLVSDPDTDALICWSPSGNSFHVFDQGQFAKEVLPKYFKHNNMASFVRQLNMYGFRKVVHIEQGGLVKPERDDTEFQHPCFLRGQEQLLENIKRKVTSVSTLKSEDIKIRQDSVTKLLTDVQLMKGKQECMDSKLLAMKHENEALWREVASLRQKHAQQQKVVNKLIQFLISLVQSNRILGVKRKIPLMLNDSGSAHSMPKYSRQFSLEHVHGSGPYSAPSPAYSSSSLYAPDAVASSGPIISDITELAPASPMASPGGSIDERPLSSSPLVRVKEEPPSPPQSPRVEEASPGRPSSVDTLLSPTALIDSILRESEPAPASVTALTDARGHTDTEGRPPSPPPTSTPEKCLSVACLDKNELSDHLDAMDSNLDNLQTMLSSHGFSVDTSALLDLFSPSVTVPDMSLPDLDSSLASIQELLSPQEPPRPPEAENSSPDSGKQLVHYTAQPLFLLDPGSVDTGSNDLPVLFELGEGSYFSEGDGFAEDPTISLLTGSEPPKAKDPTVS
Put plainly: Amplification of HSF1 transcriptional activity in human HeLa cells assessed as granule formation pretreated for 3 hrs by immunocytochemical staining. The format is cell-based. Put shortly:
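HeLa cells pretreated with compound 1 h, then mild heat shock 41 °C for 2 h, no recovery; control arm pretreated 3 h at 37 °C without heat shock. Compound diluted 200-fold, 0.3 to 80 µM range.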

A short description of series [4]: Cytotoxicity against human SK-N-SH cells after 72 hrs by MTS assay. The format is cell-based. In short, it runs like this:
as §3

For series [5], the system named is SK-N-SH. Put plainly: Cytoprotection against rotenone stress-induced toxicity in human SK-N-SH cells assessed as increase in cell survival at 0.625 after 48 hrs by MTS assay relative to control. The format is functional. In short, it runs like this:
as §1

Series [6] concerns SK-N-SH. Description: Cytoprotection against rotenone stress-induced toxicity in human SK-N-SH cells assessed as increase in cell viability after 48 hrs by MTS assay relative to control. The format is functional. The arrangement: concentration or dose not given beside the values. Put shortly:
as §1

Series [7] relates to SK-N-SH. Put plainly: Cytoprotection against rotenone stress-induced toxicity in human SK-N-SH cells at 0.16 uM after 48 hrs by MTS assay. The format is functional. Put shortly: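 SK-N-SH cells (within passage 6) seeded in DMEM with 0.1% FBS for 18 h, then fresh medium with rotenone (final 200 nM) plus compound (range from 0.019 up to 10). Incubated 48 h, viability by MTS; cytoprotection as viability increase over DMSO-plus-rotenone control.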

The subject of series [8] is SH-SY5Y. Description: Cytoprotection against oxygen-glucose deprivation-induced cytotoxicity in human SH-SY5Y cells at 2.5 uM after 28 hrs by MTS assay. The format is functional. In short, it runs like this: (§4)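 SH-SY5Y cells plated on collagen I-coated wells, grown 16–24 h in complete medium, washed twice in deoxygenated glucose- and serum-free medium; compound added within 1 h before OGD. Chambers flushed with 95% N₂/5% CO₂, residual O₂ <1%, held at 37 °C for 28 h. MTS viability; cytoprotection = (MTS_compound − MTS_DMSO)/MTS_DMSO × 100% versus OGD DMSO control.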

Series [9] concerns SH-SY5Y. Put plainly: Cytoprotection against oxygen-glucose deprivation-induced cytotoxicity in human SH-SY5Y cells at 0.5 uM after 28 hrs by MTS assay. The format is functional. In short, it runs like this:
as §4

Series [10] relates to SH-SY5Y. Put plainly: Cytoprotection against oxygen-glucose deprivation-induced cytotoxicity in human SH-SY5Y cells at 1 uM after 28 hrs by MTS assay. The format is functional. Put shortly:
as §4

For series [11], the system named is HeLa. Described as §2. The format is cell-based. To be noted: hela, 72 h. Put shortly: as §3
Series [12] deals with HeLa. Description: Cytotoxicity against human HeLa cells at 80 uM after 72 hrs by MTS assay. The format is cell-based. Put shortly: as §3
A short description of series [13]: Therapeutic index, ratio of […]. The format is cell-based. To be noted: read-out: FC.
Series [14] can be described thus: Therapeutic index, ratio of CC50 for human SK-N-SH cells to EC50 for human SK-N-SH cells. The format is cell-based. The conditions noted are these: read-out: Ratio CC50/EC50.

By EC50 is commonly meant the concentration giving half of the maximal effect. For orientation: CC50 means the concentration giving 50% cytotoxicity. Turning to `CCCCn1nc(-c2ccc3ccccc3n2)nc2c(=O)n(C)c(=O)nc1-2`, in the series with SK-N-SH [1], the 50% effective concentration (EC50) came out at 0.29 µM. In addition, the CC50 at 72 h stood at 9.5 µM in series [2] and 4 µM in series [4]. Further, in series [3], the result was inactive. For the same compound, the Activity with SK-N-SH [5] was 103%; with SK-N-SH [6], 71%.
Turning to `CC1=C(O)C(=O)C=C2C1=CC=C1[C@@]2(C)CC[C@@]2(C)[C@@H]3C[C@](C)(C(=O)O)CC[C@]3(C)CC[C@]12C` [CELASTROL], the Activity is 24% with SK-N-SH [7]; -22% in the series on SH-SY5Y [8]; 8% with SH-SY5Y [9]; 24% in the series with SK-N-SH [6]; 18% in the series with SH-SY5Y [10]. For the same compound, the CC50 at 72 h in series [2] came out at 3 µM; in [4], 1.6 µM.
For `CCCCn1nc(-c2nc3ccccc3[nH]2)nc2c(=O)n(C)c(=O)nc1-2`, in the series with SK-N-SH [1], the concentration giving a half-maximal response (EC50) came to 1.9 µM. For the same compound, the Activity entry is “Not Active” in the series with HeLa [11], 59% in the series on SK-N-SH [6] and 76% with HeLa [12]. The result in series [3] was inactive. Moreover, in series [4], it took 13.1 µM to reach half-maximal cytotoxicity (CC50 at 72 h).
Take `CCn1nc(-c2ccc(C)s2)nc2c(=O)n(C)c(=O)nc1-2`: in the series on SK-N-SH [1], the EC50 is 1.33 µM. Also, the results for the selectivity ratio in series [13] and in series [14] were at most 7 and at most 48, respectively. Also, the CC50 at 72 h in series [2] came out at 22.2 µM; in series [4] it was 63.5 µM. The result in series [3] was inactive. For the same compound, the Activity with SK-N-SH [6] is reported as 50%.
